Activity calls are given as the source filed them. The rule behind the calls is not given here.
Columns and labels:
Cavia porcellus [1] = assay: Inhibition of LTD4 (leukotriene) induced bronchospasm in the guinea pig when administered intraduodenally at 25 mg/kg
Cavia porcellus [2] = assay: Inhibition of LTD4 (leukotriene) induced bronchospasm in the guinea pig when administered intraduodenally (50 mg/kg) NA means not active; format: functional, organism-based
In short: (§1)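 Guinea pig bronchoconstriction induced by LTD4 or by ovalbumin. Antagonist was given intraduodenally 10 min before the agonist. […] Single-dose lines give percent inhibition at the stated id dose.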

Cavia porcellus [3] = assay: Inhibition of Ovalbumin (OA) induced bronchospasm in the guinea pig when administered perorally (50 mg/kg); format: functional
In short: (§2)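 Guinea pig bronchoconstriction induced by LTD4 or by ovalbumin. Antagonist was dosed orally to awake animals 120 min before the agonist, which is 95 min before anesthetic. […] Single-dose lines give percent inhibition at the stated oral dose.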

[4] = target: Cysteinyl leukotriene receptor (Homo sapiens) (UniProt Q9Y271+Q9NS75); assay: Inhibition of Ovalbumin (OA) induced bronchospasm in the guinea pig when administered intraduodenally (50 mg/kg); format: functional, organism-based; conditions: Cavia porcellus; target entry is the homologue from another species
In short: as §1

Cavia porcellus [5] = assay: Inhibition of LTD4 (leukotriene) induced bronchospasm in the guinea pig when administered intraduodenally (50 mg/kg)
Cavia porcellus [6] = assay: Inhibition of LTD4 (leukotriene) induced bronchospasm in the guinea pig when administered perorally (50 mg/kg)
Cavia porcellus [7] = assay: Relative inhibitory potency against ovalbumin induced bronchospasm when administered intraduodenally; format: functional
Cavia porcellus [8] = assay: Antagonist activity was determined by the ability to inhibit of LTD4 (leukotriene D4) induced bronchospasm when administered per orally; format: functional; conditions: po
In short: as §2

Cavia porcellus [9] = assay: Relative inhibitory potency against ovalbumin induced bronchospasm when administered per orally; format: functional
Cavia porcellus [10] = organism: Cavia porcellus; assay: relative potency antagonist on LTD4-induced contraction of isolated guinea pig trachea; format: functional
In short: (§3)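 Guinea pig tracheal spirals stretched to near-optimal length and equilibrated 1.5 h, washed every 15 min. Indomethacin (5 μM) was present in all tissues. Cumulative LTD4 dose-response curves were recorded isometrically via force transducers. Paired proximal/distal strips from one animal got solvent control or drug. Values are negative log, mean ± SEM, and were compared by Student's t test.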

Cavia porcellus [11] = assay: Antagonist activity was determined by the ability to inhibit of LTD4 (leukotriene D4) induced bronchospasm when administered intraduodenally; format: functional; conditions: intraduodenal
In short: as §1

Cavia porcellus [12] = assay: Relative inhibitory potency against LTD4 (leukotriene D4) induced bronchospasm when administered intraduodenally; format: functional
Cavia porcellus [13] = assay: Antagonist activity was determined by the ability to inhibit of ovalbumin induced bronchospasm when administered intraduodenally; format: functional; conditions: intraduodenal
In short: as §1

Cavia porcellus [14] = assay: Relative inhibitory potency against LTD4 (leukotriene D4) induced bronchospasm when administered per orally; format: functional
Cavia porcellus [15] = assay: Antagonist activity was determined by the ability to inhibit of ovalbumin induced bronchospasm when administered per orally; format: functional; conditions: po
In short: as §2

Cavia porcellus [16] = organism: Cavia porcellus; assay: Antagonist activity towards LTD4-induced contraction of isolated guinea pig; format: functional
In short: as §3

Cavia porcellus [17] = assay: Inhibition of LTD4 (leukotriene) induced bronchospasm in the guinea pig when administered intraduodenally (50 mg/kg); Not active; format: functional, organism-based
In short: as §1

Cavia porcellus [18] = assay: Inhibition of LTD4 (leukotriene) induced bronchospasm in the guinea pig when administered perorally at 25 mg/kg; NA means not active; format: functional, organism-based; design: dose 25 mg/kg
In short: as §2

Cavia porcellus [19] = assay: Inhibition of LTD4 (leukotriene) induced bronchospasm in the guinea pig when administered perorally (50 mg/kg); remark: listed apart in the source
[20] = target: Cyclooxygenase (Rattus norvegicus); assay: Ability to inhibit Prostaglandin G/H synthase in rat
Cavia porcellus [21] = organism: Cavia porcellus; assay: relative potency antagonist on LTD4-induced contraction of isolated guinea pig; format: functional
In short: as §3

Cavia porcellus [22] = assay: Inhibition of LTD4 (leukotriene) induced bronchospasm in the guinea pig when administered perorally (50 mg/kg); NA means not active; format: functional, organism-based
In short: as §2

Chain of Cysteinyl leukotriene receptor (Homo sapiens) (Q9NS75 whole entry, looked up): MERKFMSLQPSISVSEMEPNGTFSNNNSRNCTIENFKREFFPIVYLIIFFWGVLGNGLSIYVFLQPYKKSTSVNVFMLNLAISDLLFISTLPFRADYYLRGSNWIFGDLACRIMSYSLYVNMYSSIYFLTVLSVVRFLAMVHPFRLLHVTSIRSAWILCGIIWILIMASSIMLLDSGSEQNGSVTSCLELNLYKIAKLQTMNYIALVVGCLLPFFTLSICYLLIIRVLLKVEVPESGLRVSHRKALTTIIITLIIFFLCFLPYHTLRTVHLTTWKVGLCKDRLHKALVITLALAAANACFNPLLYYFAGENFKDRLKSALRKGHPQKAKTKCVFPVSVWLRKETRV
Chain of Cysteinyl leukotriene receptor (Homo sapiens) (Q9Y271 whole entry, looked up): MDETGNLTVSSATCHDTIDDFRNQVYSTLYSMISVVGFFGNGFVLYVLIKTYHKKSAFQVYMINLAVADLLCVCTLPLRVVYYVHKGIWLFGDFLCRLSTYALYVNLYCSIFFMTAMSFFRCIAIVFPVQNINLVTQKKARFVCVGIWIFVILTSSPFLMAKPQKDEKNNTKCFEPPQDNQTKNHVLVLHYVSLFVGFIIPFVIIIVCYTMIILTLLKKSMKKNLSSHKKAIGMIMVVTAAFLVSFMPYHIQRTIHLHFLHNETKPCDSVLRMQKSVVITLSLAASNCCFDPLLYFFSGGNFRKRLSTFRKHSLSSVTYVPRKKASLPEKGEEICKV

Q: With `CCOC(=O)CC1=NCC(c2cccc(OCc3ccc4ccccc4n3)c2)O1` (stereo not given) as the molecule, how does the inhibition (Cavia porcellus [1]) read?
A: Its inhibition is 77%.

Q: `CN1CC(c2cccc(OCc3nc4ccccc4s3)c2)OC1=O` (stereo not given) was tested. Which inhibition (Cavia porcellus [2]) did it give?
A: The inhibition was “inactive”.

Q: `CCN(CC)C(=O)N(C)C[C@H](O)c1cccc(OCc2nc3ccccc3s2)c1` was tested. Which Inhibition (Cavia porcellus [3]) did it give?
A: The Inhibition was 41%.

Q: What about the inhibition [4] of the same molecule?
A: Its inhibition is 36%.

Q: And the inhibition (Cavia porcellus [5])?
A: Its inhibition is 59%.

Q: Which results are given for `CCC(=O)N(C)C[C@H](O)c1cccc(OCc2nc3ccccc3n2C)c1`?
A: inhibition (Cavia porcellus [6]): 13%; inhibition [4]: 66%; inhibition (Cavia porcellus [5]): 51%

Q: For `CCN(CC)C(=O)N(CC)C[C@H](O)c1cccc(OCc2ccc3ccccc3n2)c1`, which inhibition (Cavia porcellus [5]) is on record?
A: Its inhibition is 34%.

Q: What does the source list for `CCN(CC)C(=O)N(C)C[C@H](O)c1cccc(OCc2ccc3ccccc3n2)c1`?
A: Potency (Cavia porcellus [7]): 1.1; ED50 (Cavia porcellus [8]): 56 mg/kg; Inhibition (Cavia porcellus [3]): 25%; Potency (Cavia porcellus [9]): 1.4; Potency (Cavia porcellus [10]): 23; ED50 (Cavia porcellus [11]): 9 mg/kg; inhibition [4]: 75%; Potency (Cavia porcellus [12]): 1.5; ED50 (Cavia porcellus [13]): 20 mg/kg; Potency (Cavia porcellus [14]): 1.8; ED50 (Cavia porcellus [15]): 55 mg/kg; pkB (Cavia porcellus [16]): 5.22

Q: How did the inhibition (Cavia porcellus [1]) turn out when `CCOC(=O)NCC(O)c1cccc(OCc2ccc3ccccc3n2)c1` (stereo not given) was run?
A: Its inhibition is 36%.

Q: `CN1CC(c2cccc(OCc3ccc4ccccc4n3)c2)OC1=S` (stereo not given) was tested. Which inhibition (Cavia porcellus [17]) did it give?
A: The inhibition was “inactive”.

Q: What does the source list for `c1cncc(C2=NCC(c3cccc(OCc4ccc5ccccc5n4)c3)O2)c1` (stereo not given)?
A: inhibition (Cavia porcellus [1]): 86%; inhibition (Cavia porcellus [18]): inactive; inhibition (Cavia porcellus [19]): inactive

Q: `c1cc(OCc2ccc3ccccc3n2)cc(C2CN=C(c3cccs3)O2)c1` (stereo not given) was tested. Which inhibition (Cavia porcellus [5]) did it give?
A: The inhibition was 41%.

Q: With `C#CCN(C)C[C@H](O)c1cccc(OCc2ccc3ccccc3n2)c1` as the molecule, how does the inhibition (Cavia porcellus [1]) read?
A: The inhibition was 41%.

Q: With `O=C1NCC(c2cccc(OCc3ccc4ccccc4n3)c2)O1` (stereo not given) as the molecule, how does the inhibition (Cavia porcellus [1]) read?
A: The inhibition was 66%.

Q: How did the inhibition (Cavia porcellus [6]) turn out when `CN1C[C@@H](c2cccc(OCc3ccc4ccccc4n3)c2)OC1=O` was run?
A: The inhibition was 56%.

Q: And the IC50 [20]?
A: Its IC50 is over 100 µM.

Q: And the Potency (Cavia porcellus [21])?
A: The Potency was 3.

Q: What about the Potency (Cavia porcellus [7]) of the same molecule?
A: Its Potency is 2.2.

Q: What about the ED50 (Cavia porcellus [8]) of the same molecule?
A: The ED50 was 36 mg/kg.

Q: And the Inhibition (Cavia porcellus [3])?
A: Its Inhibition is 56%.

Q: What about the Potency (Cavia porcellus [9]) of the same molecule?
A: The Potency was 2.5.

Q: And the ED50 (Cavia porcellus [11])?
A: Its ED50 is 12 mg/kg.

Q: And the inhibition [4]?
A: Its inhibition is 56%.

Q: And the Potency (Cavia porcellus [12])?
A: Its Potency is 2.

Q: And the ED50 (Cavia porcellus [13])?
A: Its ED50 is 42 mg/kg.

Q: What about the inhibition (Cavia porcellus [5]) of the same molecule?
A: Its inhibition is 91%.

Q: And the Potency (Cavia porcellus [14])?
A: Its Potency is 1.1.

Q: What about the ED50 (Cavia porcellus [15]) of the same molecule?
A: Its ED50 is 95 mg/kg.

Q: What about the pkb (Cavia porcellus [16]) of the same molecule?
A: Its pkb is 6.09.

Q: For `CCN(CC)C(=O)N(C)CC(=O)c1cccc(OCc2ccc3ccccc3n2)c1`, which inhibition (Cavia porcellus [5]) is on record?
A: Its inhibition is 26%.

Q: Which results are given for `c1cc(OCc2ccc3ccccc3n2)cc(C2CN=C(c3ccncc3)O2)c1` (stereo not given)?
A: inhibition (Cavia porcellus [1]): 77%; inhibition (Cavia porcellus [19]): inactive

Q: Which inhibition (Cavia porcellus [1]) does the source give for `c1ccc(C2=NCC(c3cccc(OCc4ccc5ccccc5n4)c3)O2)cc1` (stereo not given) here?
A: Its inhibition is 11%.

Q: For `COC(=O)C1CCCN1C(=O)N(C)C[C@H](O)c1cccc(OCc2ccc3ccccc3n2)c1` (stereo not given in full), which inhibition [4] is on record?
A: The inhibition was 23%.

Q: And the inhibition (Cavia porcellus [5])?
A: The inhibition was 71%.

Q: Which inhibition [4] does the source give for `CCOC(=O)N(C)C[C@H](O)c1cccc(OCc2ccc3ccccc3n2)c1` here?
A: The inhibition was 20%.

Q: What about the inhibition (Cavia porcellus [5]) of the same molecule?
A: Its inhibition is 71%.

Q: Which inhibition [4] does the source give for `CCNC(=O)O[C@@H](CN(C)C(=O)N(CC)CC)c1cccc(OCc2ccc3ccccc3n2)c1` here?
A: Its inhibition is 80%.

Q: And the inhibition (Cavia porcellus [5])?
A: The inhibition was 54%.

Q: And the inhibition (Cavia porcellus [22])?
A: Its inhibition is “inactive”.

Reference: ChEMBL document CHEMBL1123645, “Phenylephrine derivatives as leukotriene D4 antagonists” (J Med Chem, 1987)
